Calls of active or inactive are those of the source. No cut-off for these calls is given here.
Assays:
Rattus norvegicus [1] = assay: Anticonvulsant activity in ip dosed Sprague-Dawley albino rat assessed as protection against pilocarpine-induced status epilepticus after 0.5 hrs; assay type: functional
Outline: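 Pilocarpine status epilepticus model in rats. Number and severity of convulsive seizures were observed behaviourally.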

Mus musculus [2] = assay: Neurotoxicity in albino CF1 mouse assessed as minimal motor impairment at 300 mg/kg, ip after 4 hrs by rotarod test; assay type: toxicity, organism-based; set-up: dose 300 mg/kg, route intraperitoneal; settings: in vivo
Outline: (§1)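 Mice dosed ip at 30, 100 or 300 mg/kg, then tested 0.5 h and 4 h after administration in the MES or scMet test. Protection was recorded as animals protected over animals tested. Neurotoxicity was recorded as motor impairment or sedation, as animals affected over animals tested.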

Mus musculus [3] = assay: Anticonvulsant activity in albino CF1 mouse assessed as protection against subcutaneous metrazol-induced seizures at 100 mg/kg, ip after 0.5 hrs; assay type: functional, organism-based; set-up: dose 100 mg/kg; outline: as §1
Rattus norvegicus [4] = assay: Neurotoxicity in pilocarpine-induced status epilepticus Sprague-Dawley albino rat model assessed as minimal motor impairment at 300 mg/kg, ip after 2 hrs by rotarod test; assay type: toxicity, organism-based; set-up: dose 300 mg/kg, route intraperitoneal; settings: in vivo
Outline: (§2)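 Rat pilocarpine status epilepticus model: test carbamate given at 0 or 30 min after the first observed Racine stage 3 motor seizure, which marks SE onset. Neurotoxicity was scored within the same model.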

Mus musculus [5] = assay: Anticonvulsant activity in albino CF1 mouse assessed as protection against subcutaneous metrazol-induced seizures at 30 mg/kg, ip after 0.5 hrs; assay type: functional, organism-based; set-up: dose 30 mg/kg; outline: as §1
Rattus norvegicus [6] = assay: Neurotoxicity in pilocarpine-induced status epilepticus Sprague-Dawley albino rat model assessed as minimal motor impairment at 100 mg/kg, ip after 2 hrs by rotarod test; assay type: toxicity, organism-based; set-up: dose 100 mg/kg, route intraperitoneal; settings: in vivo
Rattus norvegicus [7] = assay: Neurotoxicity in pilocarpine-induced status epilepticus Sprague-Dawley albino rat model assessed as minimal motor impairment at 300 mg/kg, ip after 0.25 hr by rotarod test; assay type: toxicity, organism-based; set-up: dose 300 mg/kg, route intraperitoneal; settings: in vivo; outline: as §2
Rattus norvegicus [8] = assay: Neurotoxicity in pilocarpine-induced status epilepticus Sprague-Dawley albino rat model assessed as minimal motor impairment at 100 mg/kg, ip after 4 hrs by rotarod test; assay type: toxicity, organism-based; set-up: dose 100 mg/kg, route intraperitoneal; settings: in vivo
Mus musculus [9] = assay: Neurotoxicity in albino CF1 mouse assessed as minimal motor impairment at 30 mg/kg, ip after 4 hrs by rotarod test; assay type: toxicity, organism-based; set-up: dose 30 mg/kg, route intraperitoneal; settings: in vivo; outline: as §1
Mus musculus [10] = assay: Anticonvulsant activity in albino CF1 mouse assessed as protection against maximal electroshock-induced seizures at 100 mg/kg, ip after 4 hrs; assay type: functional, organism-based; set-up: dose 100 mg/kg; outline: as §1
Mus musculus [11] = assay: Neurotoxicity in albino CF1 mouse assessed as minimal motor impairment at 300 mg/kg, ip after 0.5 hrs by rotarod test; assay type: toxicity, organism-based; set-up: dose 300 mg/kg, route intraperitoneal; settings: in vivo; outline: as §1
Mus musculus [12] = assay: Neurotoxicity in albino CF1 mouse assessed as minimal motor impairment at 100 mg/kg, ip after 4 hrs by rotarod test; assay type: toxicity, organism-based; set-up: dose 100 mg/kg, route intraperitoneal; settings: in vivo; outline: as §1
Rattus norvegicus [13] = assay: Neurotoxicity in pilocarpine-induced status epilepticus Sprague-Dawley albino rat model assessed as minimal motor impairment at 300 mg/kg, ip after 1 hr by rotarod test; assay type: toxicity, organism-based; set-up: dose 300 mg/kg, route intraperitoneal; settings: in vivo; outline: as §2
Mus musculus [14] = assay: Anticonvulsant activity in albino CF1 mouse assessed as protection against subcutaneous metrazol-induced seizures at 100 mg/kg, ip after 4 hrs; assay type: functional, organism-based; set-up: dose 100 mg/kg; outline: as §1
Rattus norvegicus [15] = assay: Anticonvulsant activity in Sprague-Dawley albino rat assessed as protection against maximal electroshock-induced seizures at 30 mg/kg, po after 30 mins; assay type: functional, organism-based; set-up: dose 30 mg/kg
Outline: (§3)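 Rats dosed orally. Anti-MES protection was scored as animals protected over animals tested at each time after dosing. Neurotoxicity was scored as motor impairment or sedation, as animals affected over animals tested.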

Mus musculus [16] = assay: Anticonvulsant activity in albino CF1 mouse assessed as protection against maximal electroshock-induced seizures at 30 mg/kg, ip after 4 hrs; assay type: functional, organism-based; set-up: dose 30 mg/kg; outline: as §1
Mus musculus [17] = assay: Anticonvulsant activity in albino CF1 mouse assessed as protection against subcutaneous metrazol-induced seizures at 30 mg/kg, ip after 4 hrs; assay type: functional, organism-based; set-up: dose 30 mg/kg; outline: as §1
Mus musculus [18] = assay: Anticonvulsant activity in albino CF1 mouse assessed as protection against subcutaneous metrazol-induced seizures at 300 mg/kg, ip after 0.5 hrs; assay type: functional, organism-based; set-up: dose 300 mg/kg; outline: as §1
Mus musculus [19] = assay: Anticonvulsant activity in albino CF1 mouse assessed as protection against subcutaneous metrazol-induced seizures at 300 mg/kg, ip after 4 hrs; assay type: functional, organism-based; set-up: dose 300 mg/kg; outline: as §1
Mus musculus [20] = assay: Anticonvulsant activity in albino CF1 mouse assessed as protection against maximal electroshock-induced seizures at 300 mg/kg, ip after 4 hrs; assay type: functional, organism-based; set-up: dose 300 mg/kg; outline: as §1
Mus musculus [21] = assay: Neurotoxicity in albino CF1 mouse assessed as minimal motor impairment at 100 mg/kg, ip after 0.5 hrs by rotarod test; assay type: toxicity, organism-based; set-up: dose 100 mg/kg, route intraperitoneal; settings: in vivo; outline: as §1
Rattus norvegicus [22] = assay: Anticonvulsant activity in Sprague-Dawley albino rat assessed as protection against maximal electroshock-induced seizures at 30 mg/kg, po after 4 hrs; assay type: functional, organism-based; set-up: dose 30 mg/kg; outline: as §3
Rattus norvegicus [23] = assay: Neurotoxicity in Sprague-Dawley albino rat assessed as minimal motor impairment at 30 mg/kg, po by rotarod test; assay type: toxicity, organism-based; set-up: dose 30 mg/kg, route oral; settings: in vivo; outline: as §3
Rattus norvegicus [24] = assay: Anticonvulsant activity in Sprague-Dawley albino rat assessed as protection against maximal electroshock-induced seizures at 30 mg/kg, po after 1 hr; assay type: functional, organism-based; set-up: dose 30 mg/kg; outline: as §3
Mus musculus [25] = assay: Anticonvulsant activity in albino CF1 mouse assessed as protection against maximal electroshock-induced seizures at 30 mg/kg, ip after 0.5 hrs; assay type: functional, organism-based; set-up: dose 30 mg/kg; outline: as §1
Rattus norvegicus [26] = assay: Neurotoxicity in pilocarpine-induced status epilepticus Sprague-Dawley albino rat model assessed as minimal motor impairment at 300 mg/kg, ip after 4 hrs by rotarod test; assay type: toxicity, organism-based; set-up: dose 300 mg/kg, route intraperitoneal; settings: in vivo; outline: as §2
Mus musculus [27] = assay: Anticonvulsant activity in albino CF1 mouse assessed as protection against maximal electroshock-induced seizures at 300 mg/kg, ip after 0.5 hrs; assay type: functional, organism-based; set-up: dose 300 mg/kg; outline: as §1
Mus musculus [28] = assay: Neurotoxicity in albino CF1 mouse assessed as minimal motor impairment at 30 mg/kg, ip after 0.5 hrs by rotarod test; assay type: toxicity, organism-based; set-up: dose 30 mg/kg, route intraperitoneal; settings: in vivo; outline: as §1
Rattus norvegicus [29] = assay: Neurotoxicity in pilocarpine-induced status epilepticus Sprague-Dawley albino rat model assessed as minimal motor impairment at 100 mg/kg, ip after 1 hr by rotarod test; assay type: toxicity, organism-based; set-up: dose 100 mg/kg, route intraperitoneal; settings: in vivo
Rattus norvegicus [30] = assay: Anticonvulsant activity in Sprague-Dawley albino rat assessed as protection against maximal electroshock-induced seizures at 30 mg/kg, po after 15 mins; assay type: functional, organism-based; set-up: dose 30 mg/kg; outline: as §3
Rattus norvegicus [31] = assay: Neurotoxicity in pilocarpine-induced status epilepticus Sprague-Dawley albino rat model assessed as minimal motor impairment at 300 mg/kg, ip after 0.5 hrs by rotarod test; assay type: toxicity, organism-based; set-up: dose 300 mg/kg, route intraperitoneal; settings: in vivo; outline: as §2
Rattus norvegicus [32] = assay: Anticonvulsant activity in Sprague-Dawley albino rat assessed as protection against maximal electroshock-induced seizures at 30 mg/kg, po after 2 hrs; assay type: functional, organism-based; set-up: dose 30 mg/kg; outline: as §3
Rattus norvegicus [33] = assay: Neurotoxicity in pilocarpine-induced status epilepticus Sprague-Dawley albino rat model assessed as minimal motor impairment at 100 mg/kg, ip after 0.5 hrs by rotarod test; assay type: toxicity, organism-based; set-up: dose 100 mg/kg, route intraperitoneal; settings: in vivo
Rattus norvegicus [34] = assay: Neurotoxicity in pilocarpine-induced status epilepticus Sprague-Dawley albino rat model assessed as minimal motor impairment at 100 mg/kg, ip after 0.25 hr by rotarod test; assay type: toxicity, organism-based; set-up: dose 100 mg/kg, route intraperitoneal; settings: in vivo
Mus musculus [35] = assay: Anticonvulsant activity in albino CF1 mouse assessed as protection against maximal electroshock-induced seizures at 100 mg/kg, ip after 0.5 hrs; assay type: functional, organism-based; set-up: dose 100 mg/kg; outline: as §1

| SMILES | Activity (Mus musculus [2]) | Activity (Mus musculus [3]) | Activity (Rattus norvegicus [4]) | Activity (Mus musculus [5]) | Activity (Rattus norvegicus [6]) | Activity (Rattus norvegicus [7]) | Activity (Rattus norvegicus [8]) | Activity (Mus musculus [9]) | Activity (Mus musculus [10]) | Activity (Mus musculus [11]) | Activity (Mus musculus [12]) | Activity (Rattus norvegicus [13]) | Activity (Mus musculus [14]) | Activity (Mus musculus [16]) | Activity (Mus musculus [17]) | Activity (Mus musculus [18]) | Activity (Mus musculus [19]) | Activity (Mus musculus [20]) | Activity (Mus musculus [25]) | Activity (Mus musculus [28]) | other results |
| --- | --- | --- | --- | --- | --- | --- | --- | --- | --- | --- | --- | --- | --- | --- | --- | --- | --- | --- | --- | --- | --- |
| CCCC(C(N)=O)C(C)CC (stereo not given) |  |  |  |  |  |  |  |  |  |  |  |  |  |  |  |  |  |  |  |  | ED50 (Rattus norvegicus [1]): 84 mg/kg |
| CCC(CC)COC(N)=O | Non-toxic | inactive | Non-toxic | inactive | Non-toxic | Toxic | Non-toxic | Non-toxic | inactive | Toxic | Non-toxic | Non-toxic | inactive | inactive | inactive | Active | inactive | inactive | inactive | Non-toxic | Activity (Rattus norvegicus [15]): inactive; Activity (Mus musculus [21]): Non-toxic; Activity (Rattus norvegicus [22]): inactive; Activity (Rattus norvegicus [23]): Non-toxic; Activity (Rattus norvegicus [24]): inactive; Activity (Rattus norvegicus [26]): Non-toxic; Activity (Mus musculus [27]): Active; Activity (Rattus norvegicus [29]): Non-toxic; Activity (Rattus norvegicus [30]): inactive; Activity (Rattus norvegicus [31]): Toxic; Activity (Rattus norvegicus [32]): inactive |
| CC(C)(C)CCOC(N)=O |  |  | Non-toxic | inactive | Non-toxic | Toxic | Non-toxic |  |  | Toxic |  | Non-toxic |  |  | inactive |  |  |  | Active | Toxic | Activity (Rattus norvegicus [33]): Non-toxic; Activity (Mus musculus [21]): Toxic; Activity (Rattus norvegicus [34]): Non-toxic; Activity (Mus musculus [35]): Active; Activity (Rattus norvegicus [26]): Non-toxic; Activity (Rattus norvegicus [29]): Non-toxic; Activity (Rattus norvegicus [31]): Toxic |
| CCCC(CCC)COC(=O)NC1CCCCC1 | Non-toxic | inactive |  | inactive |  |  |  | Non-toxic | inactive |  | Non-toxic |  | inactive | inactive | inactive | inactive | inactive | inactive | inactive | Non-toxic | Activity (Mus musculus [35]): inactive; Activity (Mus musculus [27]): inactive |

From ChEMBL document CHEMBL2086252, “Syntheses and evaluation of anticonvulsant activity of novel branched alkyl carbamates” (J Med Chem, 2012)
